# Source: PubChem BioAssay (Sanford-Burnham Center for Chemical Genomics)
# In the library only some 0.64% were active in any assay of this set; here they are far more common.
# TNAP inh noacc: TNAP (human) inhibition, acceptor-free conditions | purified TNAP, CDP-star luminescence, 30 min | inhibition, % at 20 µM | actives 0.26% (n = 200,000) | P05186;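 active = tissue-nonspecific alkaline phosphatase inhibition above about 50% at 20 µM in the single-dose screen, limit read from the data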
# PMI act: phosphomannose isomerase (human) activation; P34949; purified human PMI, coupled resazurin fluorescence, 20 min; stronger effect = higher value; 1 = vehicle control, 0 substrate-free wells; activation factor at 20 µM; actives 0.005% (n = 190,000);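 active = activation factor of 2 or more at 20 µM, relative to plate controls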
# Target sequence (P34949 whole entry, looked up): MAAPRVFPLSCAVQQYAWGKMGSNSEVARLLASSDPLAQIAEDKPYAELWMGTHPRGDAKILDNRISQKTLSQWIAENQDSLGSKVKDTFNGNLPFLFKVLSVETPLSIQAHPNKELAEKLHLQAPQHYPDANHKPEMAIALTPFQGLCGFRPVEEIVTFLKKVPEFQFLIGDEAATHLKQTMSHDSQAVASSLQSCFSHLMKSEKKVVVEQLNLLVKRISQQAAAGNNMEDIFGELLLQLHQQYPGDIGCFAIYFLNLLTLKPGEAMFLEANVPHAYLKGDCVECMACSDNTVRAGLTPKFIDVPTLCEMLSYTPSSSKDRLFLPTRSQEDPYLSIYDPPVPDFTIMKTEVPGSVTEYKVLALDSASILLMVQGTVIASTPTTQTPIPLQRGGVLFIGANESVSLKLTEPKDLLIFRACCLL
# PMI act hi M6P: PMI (human) activation, high substrate; coupled PMI enzyme assay, resazurin fluorescence, 20 min; stronger effect = higher value; 1 = untreated enzyme, 0 = substrate-free blank; activation factor at 20 µM; P34949; AID 1216; actives 0.34% (n = 190,000);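 active = activation factor of 2 or more at 20 µM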
#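 Material: human phosphomannose isomerase with PGI, G6PDH, diaphorase coupling enzymes; amount: PMI at 15 ng/mL final; also added: Mannose-6-phosphate 1.0 mM (near-saturating) plus 0.22 mM NADP+; incubation: enzyme reaction with compound 20 min at room temperature; signal: resorufin fluorescence (Ex 544/Em 590 nm) from resazurin via diaphorase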
# TNAP inh hiacc: inhibitors of human TNAP at high phosphate acceptor concentration | AID 1135 | inhibition, % at 20 µM | actives 0.03% (n = 200,000) | purified TNAP, CDP-star luminescence, 1 M DEA;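 active = over 50% inhibition of tissue-nonspecific alkaline phosphatase at 20 µM in the single-dose screen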
# TNAP act hiacc: increases human TNAP activity under high phosphate acceptor concentration. 200,000 tested, under 10 active. activation factor at 20 µM. P05186. purified TNAP, CDP-star luminescence, 1 M DEA, 30 min; stronger effect = higher value; 0 = EDTA background, 1 = DMSO-only activity. AID 1136;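 active = activation factor at least 2 at 20 µM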
#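 Test system – human TNAP · Doses – 20 µM single point · Incubation – 30 min, room temperature · Signal – luminescent substrate turnover signal · Read-out basis – activation factor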
# Hits are given with their value; - = inactive; . = no result given.
SMILES,TNAP inh noacc,PMI act,PMI act hi M6P,TNAP inh hiacc,TNAP act hiacc
O=C(CSc1ncccc1C(=O)O)c1cccc(C(F)(F)F)c1,-,-,2.2,-,-
CC/C(=N/Nc1ccc(Cl)cc1)c1cnnc(SC)n1,-,-,2.5,-,-
N#Cc1ccc(Cl)cc1NC(=O)COC(=O)c1ccc(S(=O)(=O)N2CCCC2)cc1,-,-,-,-,-
O=C(N/N=C\c1cccnc1)c1cc(-c2ccc(Cl)s2)[nH]n1,83.7,-,-,-,-
Cc1cc(C)c2nc(NCCCNC(=S)NCCCN(C)C)c(C#N)cc2c1,-,-,-,-,-
COc1ccc(OC)c(NC(=O)c2ccc(CSc3nnc(C)s3)cc2)c1,-,-,-,-,-
CN(C)c1ccc(/C=C/c2ccc3c4ccccc4ccc3[n+]2-c2ccccc2)cc1,73.8,-,-,69.3,-
COc1ccc(OC)c(S(=O)(=O)N2CCC(C(=O)N3CCOCC3)CC2)c1,-,-,-,-,-
COc1ccccc1N1CCN(C(=O)CSc2nc(-c3ccccc3)cc(=O)[nH]2)CC1,-,-,-,-,-
O=C(COC(=O)c1c2c(nc3ccccc13)CCN(Cc1ccccc1)C2)Nc1c(F)cccc1F,-,-,2,-,-
CCN(CC)c1ccc(CNCc2cccs2)cc1,-,-,-,-,-
CCOc1cc(/C=N/NC(=O)CNc2cccc(C)c2)ccc1OC(=O)c1ccccc1,-,-,-,-,-
O=C(COC(=O)c1ccc2ccccc2n1)Nc1cccc(S(=O)(=O)NC2=NCCCCC2)c1,-,-,-,-,2
CCN/N=C(\Cc1nc2ccccc2[nH]1)c1ccccc1,-,-,-,-,-
O=C(C1CCN(Cc2cn[nH]c2-c2ccc(F)cc2F)CC1)N1CCOCC1,51.0,-,-,-,-
O=C(c1ccco1)N1CCN(c2c([N+](=O)[O-])nn(-c3cccc(Cl)c3)[n+]2[O-])CC1,-,-,-,-,-
CC(OC(=O)CC(NC(=O)c1ccccc1Cl)c1ccccc1)C(=O)Nc1cccc(Cl)c1Cl (configuration not stated),-,-,-,-,-
CC1CC(C)(C)CC2(C1)NC(=S)N(c1ccccc1)N2 (configuration not stated),-,-,2,-,-
Cc1ccc(C)c(N=Nc2nc3ccccc3n2C)c1,-,-,2.2,-,-
CN(C(=O)Cn1cccc1C1=NC(c2ccccc2)CO1)c1ccccc1 (configuration not stated),-,-,-,-,-
Nc1ncnc2nc(SCC(=O)N3CCN(c4ccccc4)CC3)[nH]c12,62,-,-,-,-
CN1C(=S)N(c2cccnc2)C(=O)/C1=C\c1ccc(N(C)C)cc1,52,-,-,-,-
CC1C(=O)NN=C1C(=O)N/N=C\c1ccc(O)cc1O (configuration not stated),72.5,-,-,-,-
Cc1nnc2n(Cc3ccccc3)c(=O)c3c4c(sc3n12)CN(Cc1ccccc1)CC4,-,-,-,-,-
Cc1ccc(/C=N/Nc2cccc3cccnc23)c(O)c1,-,-,2,-,-
SMILES,TNAP inh noacc,PMI act,PMI act hi M6P,TNAP inh hiacc,TNAP act hiacc
CCc1cc2cc(C)cc(C)c2[nH]c1=S,-,-,2.9,-,-
CCc1ccc(-c2cc(C(=O)N/N=C/c3c[nH]c4ccccc34)[nH]n2)cc1,-,-,-,-,-
Oc1ccc(/C=N/Nc2cccc3cccnc23)c(O)c1,-,-,-,-,-
CN(C)c1ccc(/C=C/c2ccncc2)cc1,-,-,-,-,-
O=S(=O)(NCc1ccccc1)c1cccs1,-,-,-,-,-
COc1ccccc1N1CCN(C(=O)CSc2nc3ncnc(N)c3[nH]2)CC1,60,-,-,-,-
CN(C)c1nc(N)nc(CSc2nnnn2-c2ccc(F)cc2)n1,-,-,-,-,-
CCOC(=O)c1sc(N=NC2=C(O)CC(C)(C)CC2=O)c(C(=O)OCC)c1C,-,-,-,-,-
CCOC(=O)c1sc(NC(=O)CSc2nc(C)cc(C)n2)c(C#N)c1C,-,-,-,-,-
COc1ccc(/C=C(/NC(=O)c2cccc([N+](=O)[O-])c2)C(=O)O)cc1,-,-,2,-,-
CCOc1ccc(-c2c(C)n([O-])c3c([n+]2=O)CCCCC3)cc1,-,-,-,-,-
CCOC(=O)C(NC(=O)CC)(N1CCc2ccccc2C1)C(F)(F)F (configuration not stated),-,-,-,-,-
Cc1nonc1N1CCN(Cc2cn[nH]c2-c2ccc(F)cc2F)CC1,59.5,-,-,-,-
CCc1ccc(/C(C)=N\Nc2ccc([N+](=O)[O-])cc2)cc1,-,-,-,-,-
O=C1CC(c2ccc(F)cc2)Sc2ccccc2N1 (configuration not stated),-,-,-,-,-
CCN(CC)C(=O)c1ccc2nc3ccccc3nc2c1,-,-,2.2,-,-
COc1cccc(C(=O)N2CCN(Cc3cn[nH]c3-c3ccc(F)cc3F)CC2)c1,64.8,-,-,-,-
Cc1ccc(C(=O)CC(Nc2ccc(F)cc2)c2ccccc2)cc1 (configuration not stated),-,-,-,-,-
CSc1nncc(/C(C)=N\Nc2ccccc2C)n1,-,-,2.2,-,-
COc1ccc(N/N=C(/C)c2cnnc(-c3ccccc3)n2)cc1,-,-,2.4,-,-
COc1ccc(-c2[nH]nc3oc(=O)c(CCO)c(C)c23)cc1,-,-,-,-,-
Cc1ccc(-c2cc(C(=O)N/N=C/c3c(C)nn(-c4ccccc4)c3C)[nH]n2)cc1,83.4,-,-,-,-
N#Cc1ccccc1NC(=O)CSc1nnc(-c2ccncc2)o1,-,-,-,-,-
Cc1ccc(N=Nc2c(=O)[nH]n3c(C)cc(C)nc23)cc1,-,-,-,-,-
CN(C)c1ccc(/C=C/C(=O)c2ccccc2O)cc1,-,-,-,-,-
SMILES,TNAP inh noacc,PMI act,PMI act hi M6P,TNAP inh hiacc,TNAP act hiacc
Cc1nc(-c2ccccc2)cc(=O)[nH]1,-,-,-,-,-
COc1ccc(C(=O)N2CCN(Cc3cn[nH]c3-c3ccc(OC)cc3F)CC2)cc1,81.9,-,-,-,-
COc1cc(OC)cc(-c2cc(NC(C)=O)n[nH]2)c1,-,-,-,-,-
C/C(=N/NC(=O)c1cccc(C)c1)c1c(O)cc(C)oc1=O,-,-,-,-,-
Cc1cc(C)c2c(N)c(C(=O)N3CCc4ccccc4C3)sc2n1,-,-,2,-,-
CC1CC(C)(C)N(C(=O)CN2C(=O)c3ccccc3C2=O)c2ccccc21 (configuration not stated),-,-,-,-,-
Cc1cccc(C)c1NC(=O)CN(c1ccccn1)S(=O)(=O)c1ccc(F)cc1,-,-,-,-,-
CC(C)(C)N1NC2(CCCCC2)NC1=S,-,-,2.1,-,-
COc1ccc(/C=C(/C(=O)c2ccc(Cl)cc2Cl)n2cncn2)cc1,-,-,-,-,-
COc1ccc(-c2n(Cc3ccccc3)c3ccccc3[n+]2Cc2ccccc2)cc1,-,-,-,-,-
